Test results taken from ChEMBL document CHEMBL1154192, “A series of 1, 2-coupled indane dimers with mast cell stabilisation and smooth muscle relaxation properties” (Eur J Med Chem, 2009).
Values belong to the compound of their own block, whether it stands above or below them.

How the values were obtained:
[1] = tested on: Ileum; assay: Inhibition of calcium-induced contraction in guinea pig ileum at 10 uM; assay type: functional; conditions: Cavia porcellus
Method in brief: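 Guinea-pig ileum was suspended in calcium-free Krebs solution containing 45 mM K+ and contracted by bringing bath calcium to 2.5 mM (sustained >40 min). At stable maximal contracture a single 1 × 10⁻⁵ M concentration was added. Inhibition is given as percentage of stimulated contraction, mean ± SEM, n = 6–12.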

[2] = tested on: Mast cell; assay: Inhibition of compound 48/80-induced histamine release in Wistar rat peritoneal mast cell at 20 uM treated 10 mins before compound 48/80 challenge; assay type: functional
Method in brief: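 Peritoneal cells were lavaged from female Wistar rats (250–350 g) into prewarmed (37 °C) HEPES-buffered salt solution, without purification. Cells were centrifuged, washed three times and held at 4 °C. Inhibition is given as percentage of stimulated release, mean ± SEM, n = 5–10.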

[3] = tested on: Ileum; assay: Inhibition of calcium-induced contraction in guinea pig ileum at 0.03 to 10 uM; assay type: functional, tissue-based; conditions: Cavia porcellus
Method in brief: (§1)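 Isolated guinea-pig ileum in high-potassium (45 mM), calcium-free modified Krebs solution. Sustained contractures (>40 min) were elicited by raising bath CaCl2 to 2.5 mM. Once contraction reached a stable maximum, compound was added cumulatively (3 × 10⁻⁸ – […]). IC50 was calculated from the concentration-effect curve.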

[4] = tested on: Ileum; assay: Inhibition of calcium-induced contraction in guinea pig ileum; assay type: functional, tissue-based; conditions: Cavia porcellus; method in brief: as §1
[5] = tested on: Ileum; assay: Inhibition of calcium-induced contraction in guinea pig ileum at 0.01 uM; assay type: functional; conditions: Cavia porcellus
Method in brief: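 Isolated guinea-pig ileum in high-potassium (45 mM), calcium-free modified Krebs solution. Sustained (>40 min) contractures were elicited by raising bath calcium to 2.5 mM with CaCl2. At stable maximum, a single concentration (1 × 10^-8 M) was added. Inhibition was expressed as a percentage of stimulated values, mean ± SEM, n = 6.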

[6] = tested on: Ileum; assay: Inhibition of calcium-induced contraction in guinea pig ileum at 0.001 to 0.1 uM; assay type: functional, tissue-based; conditions: Cavia porcellus
Method in brief: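 Isolated guinea-pig ileum in high-potassium (45 mM), calcium-free modified Krebs solution. CaCl2 was added to raise bath calcium to 2.5 mM, giving sustained (>40 min) contractures. At stable maximum, drug was added cumulatively at […] to 1 × 10^-7 M. Read-out was inhibition of contracture; IC50 was calculated from the concentration-effect curve.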

SMILES: O=C(O)CC1(C2=CCc3ccccc32)Cc2ccccc2C1=O (stereo unspecified)
inhibition at 10 µM [1]: 1.8%
inhibition at 20 µM [2]: 10.3%

SMILES: CCCCCC1(C2=CCc3ccccc32)Cc2ccccc2C1=O (stereo unspecified)
inhibition at 10 µM [1]: 18%
inhibition at 20 µM [2]: -3.2%

SMILES: CCCC1(C2=CCc3ccccc32)Cc2ccccc2C1=O (stereo unspecified)
inhibition at 10 µM [1]: 51.7%
inhibition at 20 µM [2]: 41.2%

SMILES: CC/C=C/CC1(C2=CCc3ccccc32)Cc2ccccc2C1O (stereo unspecified)
inhibition at 10 µM [1]: 25.6%
inhibition at 20 µM [2]: 49.7%

SMILES: O=C1c2ccccc2CC1(Cc1ccccc1)C1=CCc2ccccc21 (stereo unspecified)
inhibition at 10 µM [1]: 18.9%
inhibition at 20 µM [2]: 24.7%

SMILES: CCCC1(C2=CCc3ccccc32)Cc2ccccc2C1O (stereo unspecified)
inhibition at 10 µM [1]: 34.3%
inhibition at 20 µM [2]: -26%

SMILES: CC/C=C/CC1(C2=CCc3ccccc32)Cc2ccccc2C1=O (stereo unspecified)
inhibition at 10 µM [1]: 19.9%
inhibition at 20 µM [2]: 32.5%

IC50 [3]: 6.2 µM
IC50 [4]: 6.2 µM
SMILES: C=CCC1(C2=CCc3ccccc32)Cc2ccccc2C1O (stereo unspecified)
inhibition at 10 µM [1]: 79.5%
inhibition at 20 µM [2]: -35.5%

SMILES: CCC1(C2=CCc3ccccc32)Cc2ccccc2C1=O (stereo unspecified)
inhibition at 10 µM [1]: 49.6%
inhibition at 20 µM [2]: 19.4%

SMILES: CC1(C2=CCc3ccccc32)Cc2ccccc2C1=O (stereo unspecified)
inhibition at 10 µM [1]: 41.3%
inhibition at 20 µM [2]: 15.6%

SMILES: COC(=O)CC1(C2=CCc3ccccc32)Cc2ccccc2C1=O (stereo unspecified)
inhibition at 10 µM [1]: 20.5%
inhibition at 20 µM [2]: 21.9%

SMILES: COC(=O)c1ccc(CC2(C3=CCc4ccccc43)Cc3ccccc3C2=O)cc1 (stereo unspecified)
inhibition at 10 µM [1]: 31.5%
inhibition at 20 µM [2]: -27.8%

SMILES: O=C(O)c1cc(=O)c2c(OCC(O)COc3cccc4oc(C(=O)O)cc(=O)c34)cccc2o1 [CROMOLYN SODIUM]
inhibition at 20 µM [2]: 9.1%

SMILES: COC(=O)C1=C(C)NC(C)=C(C(=O)OC)C1c1ccccc1[N+](=O)[O-] [NIFEDIPINE]
inhibition at 0.01 µM [5]: 48.1%
IC50 [6]: 0.0147 µM
IC50 [4]: 0.0147 µM

IC50 [4]: 1.3 µM
SMILES: Cc1cc2c(c(C)c1CCO)C(=O)C(C)(C)C2 [PTEROSIN Z]
